The source of these data is ChEMBL document CHEMBL1142944, “Synthesis and biological evaluation of selective aromatase expression regulators in breast cancer cells” (J Med Chem, 2007).

Calls of active or inactive are those of the source. The rule behind the calls is not given here.

Test [1] relates to SK-BR-3. As to the kind of experiment: Decrease in CYP19 gene expression in SK-BR-3 cells at 5 uM. It counts as functional, cell-based. The settings on record: Homo sapiens. An outline of the steps:
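SK-BR-3 cells grown to subconfluency, switched to defined DMEM/F12 medium (human albumin, transferrin, insulin), then exposed 24 h at 5 µM. Total RNA by TRIzol, DNase I-treated, reverse-transcribed with random hexamers (Superscript II, 42 °C 50 min). Taqman real-time PCR with 600 nM CYP19 primers, 50 cycles. CYP19 normalized to 18S rRNA, n = 9, unpaired t test vs control.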

Test [2] relates to SK-BR-3. As to the kind of experiment: Induction of apoptosis in SK-BR-3 cells at 5 uM. It is filed as functional, cell-based. The settings on record: Homo sapiens. A digest of the protocol: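 Cells plated at 0.5 × 10⁴ to 1 × 10⁴ per well in custom medium and left to adhere overnight. Treated 24 h at 5 µM in defined medium, triplicate. After fixation, DNA in apoptotic cells denatured by formamide plus heat. Single-stranded DNA detected by monoclonal antibody ELISA with ABTS, absorbance at 405 nm.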

As for `CN(c1ccc([N+](=O)[O-])cc1OCc1ccccc1)S(C)(=O)=O`, in the test on SK-BR-3 [1], the outcome was Active. Moreover, the result in the test on SK-BR-3 [2] was inactive.
For `CN(c1ccc([N+](=O)[O-])cc1OCc1ccc2ccccc2c1)S(C)(=O)=O` the same measures were “Active” and “inactive”.
Consider `Cc1ccc(COc2cc([N+](=O)[O-])ccc2N(C)S(C)(=O)=O)cc1`, for which the outcome with SK-BR-3 [2] was inactive.
Turning to `CN(c1ccc([N+](=O)[O-])cc1OCc1ccc([N+](=O)[O-])cc1)S(C)(=O)=O`, the outcome in the test with SK-BR-3 [1] was Active. Further, the result in the test on SK-BR-3 [2] was inactive.
Turning to `CN(c1ccc([N+](=O)[O-])cc1OCc1ccc(F)cc1)S(C)(=O)=O`, the outcome in the test with SK-BR-3 [1] was Active. Further, the outcome in the test on SK-BR-3 [2] was inactive.
On to `CS(=O)(=O)Nc1ccc([N+](=O)[O-])cc1OCCc1ccccc1`, for which the result with SK-BR-3 [1] was inactive.
For `CN(c1ccc([N+](=O)[O-])cc1OCc1ccccc1-c1ccccc1)S(C)(=O)=O`, the outcome in the test with SK-BR-3 [1] was Active. For the same molecule, the outcome in the test on SK-BR-3 [2] was inactive.
